{"source": "paper PMC8212709", "about": "(Clinical and Translational Science, 2021)", "key": {"[1]": {"target": "BTK (Homo sapiens, UniProt Q06187)", "sequence (Q06187 whole entry)": "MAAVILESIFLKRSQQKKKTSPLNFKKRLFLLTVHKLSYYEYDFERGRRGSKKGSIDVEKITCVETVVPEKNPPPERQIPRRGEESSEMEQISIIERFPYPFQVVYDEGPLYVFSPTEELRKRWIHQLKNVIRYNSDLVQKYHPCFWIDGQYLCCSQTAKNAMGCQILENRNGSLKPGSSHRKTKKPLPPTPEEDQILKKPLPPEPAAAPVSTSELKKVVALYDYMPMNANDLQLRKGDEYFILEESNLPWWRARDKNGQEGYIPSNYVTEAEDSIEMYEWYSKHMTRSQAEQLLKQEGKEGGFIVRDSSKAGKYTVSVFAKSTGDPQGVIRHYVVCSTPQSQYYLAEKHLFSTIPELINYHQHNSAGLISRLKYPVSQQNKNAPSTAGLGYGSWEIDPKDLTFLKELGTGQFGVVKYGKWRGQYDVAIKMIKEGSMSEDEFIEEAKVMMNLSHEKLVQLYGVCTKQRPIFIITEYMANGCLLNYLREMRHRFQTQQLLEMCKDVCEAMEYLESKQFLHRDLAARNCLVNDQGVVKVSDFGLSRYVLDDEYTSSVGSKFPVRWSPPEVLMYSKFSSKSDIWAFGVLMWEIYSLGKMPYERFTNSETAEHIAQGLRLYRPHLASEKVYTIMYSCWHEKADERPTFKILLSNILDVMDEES", "assay": "BTK occupancy assay in whole blood cell lysates", "assay_type": "in vivo", "procedure,_shortened": "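Healthy subjects in SRD cohorts 1–4 (6 test compound, 2 placebo per cohort) took a single oral dose (0.1 mg starting dose, given as solution) or placebo while fasted. Unoccupied BTK in whole-blood cell lysates was captured by a biotin-modified covalent probe of the test compound. Occupancy was computed per postdose time up to 96 h as 100 − [100 × (BTK concentration ÷ predose BTK concentration)].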"}, "[2]": {"conditions": "nonclinical studies, oral solution; no reference given; cited from earlier work"}, "[3]": {"conditions": "rats, nonclinical, no reference given, cited from earlier work"}, "[4]": {"test_system": "rat collagen‐induced arthritis model", "conditions": "nonclinical, no reference given; cited from earlier work"}, "[5]": {"conditions": "rat, most sensitive toxicological species; nonclinical, no reference given; cited from earlier work"}, "[6]": {"assay": "Plasma pharmacokinetics of TAK‐020", "assay_type": "in vivo, human (healthy subjects)", "conditions": "for half-life / Tmax: human, plasma", "procedure,_shortened": "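In the MRD part, healthy subjects took oral test compound q.d. (3.75–60 mg) or placebo, with sampling on days 1 and 9. Plasma levels were measured by validated HPLC-MS/MS (LLOQ 0.10 ng/mL). Noncompartmental parameters used actual sampling times, with geometric mean and %CV for Cmax and AUC. Accumulation ratios were based on Cmax and AUC24, plus the LS-mean ratio AUC24 (day 9):AUC∞ (day 1).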"}, "[7]": {"conditions": "dogs, nonclinical, no reference given, cited from earlier work"}, "[8]": {"test_system": "FcεRI‐mediated activation of basophils", "assay": "Basophil activation test", "assay_type": "in vivo, human"}}, "note": "Like-named read-outs stand apart in the source and are kept apart here.", "data": [{"smiles": "C=CC(=O)N1CC[C@H](Oc2nc(-c3n[nH]c(=O)[nH]3)cc3ccccc23)C1", "note": "[TAK‐020]", "values": [{"measurement": "duration of BTK occupancy > 70%", "setting": "[1]; SRD, 2.5‐mg and 4.4‐mg doses, longest duration investigated", "value": "> 96", "unit": "h"}, {"measurement": "BTK occupancy, maximum and sustained", "setting": "[1]; SRD, single doses ≥ 2.5 mg (2.5‐mg and 4.4‐mg), blood", "value": "> 70", "unit": "%"}, {"measurement": "duration of > 80% BTK occupancy", "setting": "[1]; single doses of 2.5 and 4.4 mg, postdose", "value": 72, "unit": "h"}, {"measurement": "BTK occupancy (%) of TAK‐020 binding sites", "setting": "[1]; single doses of 2.5 and 4.4 mg, up to 72 hours postdose", "value": "> 80", "unit": "%"}, {"measurement": "duration of BTK saturation", "setting": "[1]; single doses ≥2.5 mg", "value": "> 24", "unit": "h"}, {"measurement": "time of peak plasma concentrations postdose", "setting": "[2]", "value": "≤ 2", "unit": "h"}, {"measurement": "terminal disposition phase elimination half‐life (t1/2z)", "setting": "[3]; after oral administration", "value": "4.4 to 7.3", "unit": "h"}, {"measurement": "oral bioavailability", "setting": "[3]", "value": 13.2, "unit": "%"}, {"measurement": "median effective dose", "setting": "[4]", "value": 0.31, "unit": "mg/kg per day"}, {"measurement": "no observed adverse effect level exposure limit (total AUC)", "setting": "[5]", "value": 63, "unit": "ng·h/mL"}, {"measurement": "least‐squares means ratio of AUC24 (day 9):AUC∞ (day 1)", "setting": "[6]; MRD", "value": "near unity"}, {"measurement": "accumulation ratio based on AUC24 (Rac(AUC24)), geometric mean", "setting": "[6]; MRD 3.75 to 60 mg q.d.", "value": "near unity"}, {"measurement": "accumulation ratio based on Cmax (Rac(Cmax)), geometric mean", "setting": "[6]; MRD 3.75 to 60 mg q.d.", "value": "near unity"}, {"measurement": "steady‐state systemic exposure (mean dose‐normalized Cmax and AUC24) vs dose", "setting": "[6]; MRD, days 1 and 9", "value": "dose‐proportional manner up to 60 mg"}, {"measurement": "half-life", "setting": "[6]; oral, 3.75 mg, mean t1/2z, MRD, 3.75‐mg dose, day 1", "value": 2.59, "unit": "h"}, {"measurement": "half-life", "setting": "[6]; oral, 3.75 mg, mean t1/2z, MRD, 3.75‐mg dose, day 9 after q.d. dosing", "value": 2.15, "unit": "h"}, {"measurement": "half-life", "setting": "[6]; oral, 60 mg, mean t1/2z, MRD, 60‐mg dose, day 1", "value": 6.3, "unit": "h"}, {"measurement": "half-life", "setting": "[6]; oral, 60 mg, mean t1/2z, MRD, 60‐mg dose, day 9 after q.d. dosing", "value": 5.46, "unit": "h"}, {"measurement": "half-life", "setting": "[6]; oral, half‐life, doses ≥ 2.5 mg (abstract)", "value": "3 to 9", "unit": "h"}, {"measurement": "half-life", "setting": "[6]; oral, mean half‐life in plasma, q.d. dosing", "value": "2 to 6", "unit": "h"}, {"measurement": "Tmax", "setting": "[6]; oral, median Tmax, MRD 3.75 to 60 mg, after a single dose on day 1", "value": "0.5 to 0.75", "unit": "h"}, {"measurement": "Tmax", "setting": "[6]; oral, median Tmax, MRD 3.75 to 60 mg, day 9 after q.d. dosing", "value": "0.75 to 1", "unit": "h"}, {"measurement": "Tmax", "setting": "[6]; po, median time to maximum plasma concentration (Tmax), single and multiple doses (abstract)", "value": "0.75 to 1", "unit": "h"}, {"measurement": "terminal disposition phase elimination half‐life (t1/2z)", "setting": "[7]; after oral administration", "value": "3.8 to 6.7", "unit": "h"}, {"measurement": "oral bioavailability", "setting": "[7]", "value": 8.17, "unit": "%"}, {"measurement": "reduction from baseline in the %CD63‐positive basophils", "setting": "[8]; MRD, day 9 after q.d. administration, doses ≥3.75 mg (3.75 to 60 mg)", "value": "> 80", "unit": "%"}, {"measurement": "reduction in the %CD63‐positive basophils sustained throughout the entire dosing interval (predose to 24 hours postdose)", "setting": "[8]; MRD, ≥ 45‐mg doses, after multiple dosing for 9 days", "value": "≥ 80", "unit": "%"}, {"measurement": "reduction in the %CD63‐positive basophils", "setting": "[8]; SRD, 0.1‐mg and 0.5‐mg dose groups", "value": "essentially no reduction"}, {"measurement": "time to return to baseline basophil activity postdose", "setting": "[8]; SRD, single doses ≥ 4.4 mg", "value": "36 to 72", "unit": "h"}, {"measurement": "reduction from baseline of FcεRI‐mediated activation of basophils (%CD63‐positive basophils)", "setting": "[8]; SRD, single doses ≥ 4.4 mg (4.4–105 mg)", "value": "> 80", "unit": "%"}]}]}
